Data set [1] has as its target T1, Mast/stem cell growth factor receptor Kit (Homo sapiens, UniProt P10721). In words: Inhibition of c-KIT mediated signaling pathways assessed as reduction in STAT3/5 phosphorylation at Y705/Y694 in human GIST882 cells at 0.03 to 10 uM measured after 2 hrs by immunoblotting. Type of data set: cell-based. In a few lines:
(§1)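 After an ice-cold PBS wash, cells were lysed in RIPA buffer (50 mM Tris pH 8.0) with protease and phosphatase inhibitors, and protein was quantified by BCA. Lysates were run on SDS-PAGE, transferred to PVDF and blocked in 5% milk/TBST. Phospho- and total proteins were probed by immunoblot with ECL detection; β-actin served as loading control.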
Background: Immunoblotting shows a protein as a band on a membrane.

Data set [2] addresses T2, BCR/ABL p210 fusion protein (Homo sapiens, UniProt A1Z199). In words: Inhibition of BCR/ABL p210 fusion protein mediated signaling pathways assessed as reduction in CrkL phosphorylation at Y207 in human MEG01 cells at 0.01 to 3 uM measured after 2 hrs by immunoblotting. It is filed as cell-based. The following applies: MEG-01. In a few lines:
as §1

Data set [3] concerns Mus musculus. As to the kind of experiment: Toxicity in nu/nu mouse xenografted with human K562 cells assessed as change in body weight at 25 to 100 mg/kg/day administered via oral gavage measured after 28 days. Type of data set: organism-based. The following applies: in vivo, 672 h. In a few lines:
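Female nu/nu mice given 10 million K562 cells in PBS/Matrigel (1:1) subcutaneously into the right flank. Once tumors reached 200 to 400 mm³, mice were randomized into groups of 4 or 5 and dosed daily by oral gavage in 0.5% methylcellulose/0.4% Tween80 in water, or vehicle, for 28 days. Body weight measured and expressed relative to initial; mean ± SEM.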

The target in data set [4] is T1, Mast/stem cell growth factor receptor Kit. As to the kind of experiment: Inhibition of c-KIT mediated signaling pathways assessed as reduction in S6 phosphorylation at S235/236 in human GIST882 cells at 0.03 to 10 uM measured after 2 hrs by immunoblotting. Type of data set: cell-based. The gist of the method:
as §1

A short description of data set [5]: Mean residence time (0 to t) in Sprague-Dawley rat at 1 mg/kg, iv. Type of data set: ADME, organism-based. To be noted: in vivo. The gist of the method:
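Male Sprague-Dawley rats, 6-8 weeks old, fasted overnight, dosed iv or po. Jugular vein blood (~0.2 mL, heparin) sampled at 1 min to 8 h (iv) or 5 min to 24 h (po). Plasma separated by centrifugation at 2-8 °C and stored at -80 °C before analysis.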

Data set [6] in a line: Cell cycle arrest in human MEG01 cells assessed as accumulation at G0/G1 phase at 0.3 uM after 24 hrs by propidium iodide/RNase staining based flow cytometry. The following applies: MEG-01. Type of data set: functional. In a few lines:
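Cells were exposed to serially diluted compound, then fixed in cold 70% ethanol overnight at -20 °C. They were stained with PI/RNase buffer for DNA-content cell-cycle analysis.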
For orientation: Flow cytometry measures light scatter and fluorescence of single cells or particles in a stream.

Data set [7] deals with Mast/stem cell growth factor receptor Kit (Homo sapiens), P10721 [V654A]. As to the kind of experiment: Inhibition of Tel-fused c-KIT V654A mutant (unknown origin) expressed in BAF3 cells assessed as growth inhibition measured after 72 hrs by CellTiter-Glo or CCK8 assay. It is filed as cell-based. In a few lines:
(§2)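 BaF3 lines were made by retroviral transduction with kinase-fusion MSCV vectors packaged in HEK293T cells. Cells were selected with puromycin for 48 h, then selected again without IL-3 so growth depends on the introduced kinase. […] They were seeded at 1 to 2.5×10^4 cells/mL with compound dilutions and incubated 72 h. Viability was read by CellTiter-Glo luminescence or CCK-8 absorbance (450/655 nm), normalized to DMSO control; GI50 was curve-fitted from triplicate tests.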
Background: Cellular ATP, detected with luciferase, serves as a proxy for viable cell number.

Data set [8] has as its system Mast/stem cell growth factor receptor Kit (Homo sapiens), P10721 [L576P]. As to the kind of experiment: Inhibition of Tel-fused c-KIT L576P mutant (unknown origin) expressed in BAF3 cells assessed as growth inhibition measured after 72 hrs by CellTiter-Glo or CCK8 assay. Type of data set: cell-based. The gist of the method:
as §2

Data set [9] deals with K562. As to the kind of experiment: Induction of apoptosis in human K562 cells assessed as increase in cleaved caspase-3 level at 0.1 to 3 uM by Western blot analysis. It is filed as functional, cell-based. In a few lines: (§3)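 Cells were treated with DMSO or serially diluted compound for the indicated periods. They were washed in ice-cold PBS and lysed in RIPA buffer with protease/phosphatase inhibitors, and protein was quantified by BCA. Lysates were resolved by SDS-PAGE, transferred to PVDF and blocked in 5% milk/TBST. Blots were probed for PARP and caspase-3, with β-actin as loading control, and detected by ECL.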

Data set [10] addresses T1, Mast/stem cell growth factor receptor Kit. As to the kind of experiment: Inhibition of c-KIT mediated signaling pathways assessed as reduction in S6K phosphorylation at T389 in human GISTT1 cells at 0.03 to 10 uM measured after 2 hrs by immunoblotting. Type of data set: cell-based. In a few lines: as §1
The nature of data set [11]: Cmax in Sprague-Dawley rat at 1 mg/kg, iv. To be noted: in vivo. It is filed as ADME, organism-based. The arrangement: dose 1 mg/kg, route intravenous. In a few lines:
(§4)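 Male Sprague-Dawley rats aged six to eight weeks were fasted overnight and then dosed iv or orally. Blood (~0.2 mL) was drawn from the jugular vein into heparin and kept on ice. Sampling was at 1 min to 8 h for iv and 5 min to 24 h for oral. Plasma was separated by centrifugation at 2-8 °C and stored at -80 °C until analysis.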

Data set [12] has as its system GISTT1. As to the kind of experiment: Induction of apoptosis in human GISTT1 cells assessed as cleavage of PARP at 0.1 to 3 uM by Western blot analysis. It is filed as functional, cell-based. In a few lines: as §3
Data set [13] is described as follows: AUC (0 to t) in Sprague-Dawley rat at 10 mg/kg, po. Type of data set: ADME, organism-based. To be noted: in vivo. In a few lines: as §4
Data set [14] is described as follows: Antiproliferative activity against human K562 cells measured after 72 hrs by CellTiter-Glo or CCK8 assay. Type of data set: functional. To be noted: K562, 72 h.
The target of data set [15] is Platelet-derived growth factor receptor beta (Homo sapiens, UniProt P09619). In words: Inhibition of recombinant His-tagged human PDGFR-beta cytoplasmic domain (558 to 1106 residues) expressed in baculovirus expression system assessed as residual activity at 1 uM by KINOMEscan binding assay relative to control.
Data set [16] concerns the target T2, BCR/ABL p210 fusion protein. As to the kind of experiment: Inhibition of BCR/ABL p210 fusion protein mediated signaling pathways assessed as reduction in Stat5 phosphorylation at Y694 in human K562 cells at 0.01 to 3 uM measured after 2 hrs by immunoblotting. It is filed as cell-based. In a few lines:
as §1

Data set [17] concerns K562. As to the kind of experiment: Induction of apoptosis in human K562 cells xenografted in nu/nu mouse administered daily via oral gavage measured 28 days post compound treatment by TUNEL staining based assay. It is filed as functional, cell-based. In a few lines:
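K562 xenograft tumors from daily orally dosed mice were fixed in 10% neutral-buffered formalin and paraffin-embedded. Six-micron sections were TUNEL-stained to detect apoptotic nuclei.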

Data set [18] in a line: Half life in Sprague-Dawley rat at 10 mg/kg, po. The following applies: in vivo. Type of data set: ADME, organism-based. The gist of the method: as §4
Data set [19] deals with T2, BCR/ABL p210 fusion protein. In words: Inhibition of human BCR/ABL p210 fusion protein expressed in BAF3 cells assessed as growth inhibition measured after 72 hrs by CellTiter-Glo or CCK8 assay. Type of data set: cell-based. In a few lines: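 Seeded at 1 to 2.5×10^4 cells/mL with various compound concentrations, 72 h. Viability read by CellTiter-Glo luminescence or CCK-8 absorbance (450/655 nm), normalized to DMSO control, GI50 from curve fit, triplicate testing.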

Data set [20] deals with T1, Mast/stem cell growth factor receptor Kit. To be noted: GISTT1, 1 uM.
Data set [21] shares this target. The following applies: 1 uM.

Calls of active or inactive are those of the source. The rule behind the calls is not given here.

T1 sequence (P10721 whole entry): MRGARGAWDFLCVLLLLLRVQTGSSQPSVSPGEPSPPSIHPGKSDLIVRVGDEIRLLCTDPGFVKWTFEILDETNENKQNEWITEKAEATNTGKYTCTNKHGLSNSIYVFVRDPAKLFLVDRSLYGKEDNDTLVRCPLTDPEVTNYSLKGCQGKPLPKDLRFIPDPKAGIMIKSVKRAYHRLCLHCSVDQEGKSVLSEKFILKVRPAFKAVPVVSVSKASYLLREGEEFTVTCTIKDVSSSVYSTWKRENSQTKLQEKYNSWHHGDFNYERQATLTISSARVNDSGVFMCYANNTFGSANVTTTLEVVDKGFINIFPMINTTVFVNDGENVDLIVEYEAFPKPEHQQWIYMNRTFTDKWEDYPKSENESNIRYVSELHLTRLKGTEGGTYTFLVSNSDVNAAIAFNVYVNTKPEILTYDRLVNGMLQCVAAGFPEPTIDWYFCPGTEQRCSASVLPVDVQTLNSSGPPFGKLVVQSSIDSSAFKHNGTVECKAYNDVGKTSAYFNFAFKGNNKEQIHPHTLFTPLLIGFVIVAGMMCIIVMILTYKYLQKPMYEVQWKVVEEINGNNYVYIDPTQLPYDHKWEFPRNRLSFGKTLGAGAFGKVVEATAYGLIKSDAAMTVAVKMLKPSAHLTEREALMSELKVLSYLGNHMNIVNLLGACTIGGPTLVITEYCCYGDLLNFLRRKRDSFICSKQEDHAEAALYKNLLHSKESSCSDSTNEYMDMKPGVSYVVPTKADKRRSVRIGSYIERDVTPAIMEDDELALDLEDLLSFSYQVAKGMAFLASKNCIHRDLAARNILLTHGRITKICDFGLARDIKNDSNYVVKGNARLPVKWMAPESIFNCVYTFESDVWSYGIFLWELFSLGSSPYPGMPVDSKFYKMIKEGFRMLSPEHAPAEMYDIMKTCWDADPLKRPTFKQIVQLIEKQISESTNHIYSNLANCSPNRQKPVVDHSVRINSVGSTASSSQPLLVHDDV
T2 sequence (A1Z199 1-97): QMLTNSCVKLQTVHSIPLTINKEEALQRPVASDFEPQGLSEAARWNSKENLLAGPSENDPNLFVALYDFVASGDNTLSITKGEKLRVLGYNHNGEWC
Chain of Mast/stem cell growth factor receptor Kit (Homo sapiens), P10721 [V654A] (P10721 whole entry V654A, the tested form may be a part): as the sequence (P10721 whole entry) above, with V654A counted along it
Chain of Mast/stem cell growth factor receptor Kit (Homo sapiens), P10721 [L576P] (P10721 whole entry L576P, the tested form may be a part): as the sequence (P10721 whole entry) above, with L576P counted along it
Chain of Platelet-derived growth factor receptor beta (P09619 whole entry, the tested form may be a part): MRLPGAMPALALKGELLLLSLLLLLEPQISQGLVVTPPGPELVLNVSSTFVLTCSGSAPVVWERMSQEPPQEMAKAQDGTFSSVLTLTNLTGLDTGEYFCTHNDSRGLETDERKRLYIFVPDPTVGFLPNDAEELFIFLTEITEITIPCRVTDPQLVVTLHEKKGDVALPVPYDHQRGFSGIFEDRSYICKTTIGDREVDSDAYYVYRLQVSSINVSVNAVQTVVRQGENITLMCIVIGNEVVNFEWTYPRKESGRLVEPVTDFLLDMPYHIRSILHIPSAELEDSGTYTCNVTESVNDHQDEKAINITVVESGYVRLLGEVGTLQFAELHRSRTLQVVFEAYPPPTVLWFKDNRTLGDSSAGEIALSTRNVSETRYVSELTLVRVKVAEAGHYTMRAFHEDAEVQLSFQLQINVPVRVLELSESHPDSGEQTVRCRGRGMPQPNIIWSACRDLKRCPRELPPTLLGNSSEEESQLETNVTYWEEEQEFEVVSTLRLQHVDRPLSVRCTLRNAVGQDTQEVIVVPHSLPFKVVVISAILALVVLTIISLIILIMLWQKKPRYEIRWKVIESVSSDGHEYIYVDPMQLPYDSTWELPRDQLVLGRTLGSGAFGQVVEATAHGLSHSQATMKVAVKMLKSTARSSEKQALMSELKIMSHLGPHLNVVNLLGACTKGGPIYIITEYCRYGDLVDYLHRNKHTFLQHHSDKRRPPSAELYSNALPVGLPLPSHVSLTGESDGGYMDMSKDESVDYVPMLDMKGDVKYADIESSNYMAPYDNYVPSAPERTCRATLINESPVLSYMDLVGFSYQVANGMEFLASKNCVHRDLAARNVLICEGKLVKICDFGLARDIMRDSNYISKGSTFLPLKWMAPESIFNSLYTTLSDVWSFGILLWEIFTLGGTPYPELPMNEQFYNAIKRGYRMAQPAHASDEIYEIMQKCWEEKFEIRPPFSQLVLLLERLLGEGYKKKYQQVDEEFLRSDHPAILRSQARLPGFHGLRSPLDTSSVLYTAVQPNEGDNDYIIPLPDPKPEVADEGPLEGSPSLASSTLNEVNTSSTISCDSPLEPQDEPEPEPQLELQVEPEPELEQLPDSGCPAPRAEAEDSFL

Usually MRT last stands for the average time that molecules of a dose stay in the body. As a reminder, the GI50 is the concentration giving 50% growth inhibition. For orientation: Cmax means the peak of the concentration-time curve. For orientation: AUC(0-t) means exposure summed from dosing to a finite time, without extrapolation to infinity. A high value points to more exposure. One may read the half-life as the time in which the quantity being followed falls by half. Low values mean rapid decline, high ones slow decline. For the compound `Cc1ccc(C(=O)N2CCC(Oc3cc(NC(=O)c4ccc(CN5CCN(C)CC5)c(C(F)(F)F)c4)ccc3C)CC2)cn1`, the inhibition entry in data set [1], in data set [2], in [4], in [10] and in [16] was “Active” throughout. Besides, the Activity result in data set [3] is “Non-Toxic”; in [15], 0.3%; in data set [17] it was “Dose-dependent effect”. Further, in data set [5], the MRT last was determined as 1.93 h. In addition, the outcome in data set [6], in data set [9] and in [12] was Active. The GI50 in [7] stood at 1.84 µM; in [8], 0.221 µM; in data set [14], 0.027 µM; in data set [19], 0.033 µM. The compound also came in with a Cmax in [11] of 825 ng/mL. In data set [13], the AUC(0-t) was determined as 2420 ng·h/mL. Moreover, the half-life in [18] was 2.83 h.

As for `Cc1ccc(NC(=O)c2ccc(CN3CCN(C)CC3)cc2)cc1Nc1nccc(-c2cccnc2)n1` [IMATINIB], the inhibition result in [20] and in data set [21] was “Active” each time.

Values taken from ChEMBL document CHEMBL3877303 (J Med Chem, 2017).
